# Measured values reported in ChEMBL document CHEMBL4024795, “G-Quadruplex Identification in the Genome of Protozoan Parasites Points to Naphthalene Diimide Ligands as New Antiparasitic Agents” (J Med Chem, 2018).
# pIC50: −log10 of the molar value. Activity calls are given as the source filed them. The rule behind the calls is not given here.
# How the values were obtained:
# Danio rerio [1] = organism: Danio rerio; test: Acute toxicity in AB zebrafish embryo assessed as lowest observed effect concentration with mortality score of >20% at 100 uM after 96 hrs post-fertlization; conditions: in vivo
# Procedure, shortened: (§1)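 AB-strain embryos, with abnormal ones discarded, were placed 20 per condition at 3 hpf into compound dilutions in 0.1% DMSO/E3 (0.01, 0.1, 1, 10, 100 μM) and kept at 28.5 °C to 96 hpf. Mortality was scored and LC50 fitted by sigmoidal curve. NOEC/LOEC took >20% mortality as the effect. Controls were 0.1% DMSO (triplicate) and DEAB.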
# Danio rerio [2] = organism: Danio rerio; test: (§2) Acute toxicity in AB zebrafish embryo assessed as mortality after 96 hrs post-fertlization; conditions: in vivo, 96 h; procedure, shortened: as §1
# Plasmodium falciparum = test: Antimalarial activity against erythrocyte stage of Plasmodium falciparum 3D7 preincubated for 48 hrs followed by [3H]-hypoxanthine addition measured after 18 hrs by liquid scintillation counting; format: functional
# Procedure, shortened: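 P. falciparum 3D7-infected erythrocytes (1.5% hematocrit, 0.6% parasitemia) in RPMI 1640 + 10% AB human serum, DMSO ≤0.25% final. After 48 h at 37 °C, 0.6 μCi [3H]-hypoxanthine added for 18 h. Cells harvested onto glass-fibre filters and counted by scintillation, with uninfected-erythrocyte background subtracted. IC50 = 50% growth inhibition.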
# Leishmania major = test: Antileishmanial activity against Leishmania major MHOM/IL/80/Friedlin promastigotes after 72 hrs by MTT assay; format: functional
# Procedure, shortened: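 L. major Friedlin promastigotes at 1 × 10^6 per mL, 72 h at 28 °C in modified RPMI-1640 + 10% hiFBS with increasing drug concentrations; proliferation by MTT, absorbance 540 nm.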
# [3] = Drug localization in Trypanosoma brucei kinetoplast at 5 uM after 150 mins by confocal microscopic analysis; format: ADME; conditions: 2.5 h
# Procedure, shortened: (§3)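 T. brucei exposed to 5 μM compound in medium at 37 °C for 30 or 150 min. Fixed in 4% paraformaldehyde for 30 min, washed twice in cold PBS, then imaged by confocal microscopy using the compounds' intrinsic fluorescence.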
# Danio rerio [4] = organism: Danio rerio; test: Acute toxicity in AB zebrafish embryo assessed as no observed effect concentration with mortality score of >20% at 100 uM after 96 hrs post-fertlization; conditions: in vivo; procedure, shortened: as §1
# MRC5 = test: Cytotoxicity against human MRC5 cells assessed as cell growth inhibition after 72 hrs by MTT assay; format: cell-based; conditions: MRC5, 72 h
# Procedure, shortened: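 MRC5 cells in low-glucose DMEM + 10% hiFBS, seeded by trypsinization at 5000 cells/well with increasing compound concentrations. MTT read-out after 72 h at 37 °C. IC50 = 50% growth reduction versus untreated cells.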
# Trypanosoma brucei [5] = test: Drug localization in Trypanosoma brucei nucleus at 5 uM after 150 mins by confocal microscopic analysis; format: ADME; conditions: 2.5 h; procedure, shortened: as §3
# [6] = Selectivity index, ratio of IC50 for human MRC5 cells to IC50 for erythrocyte stage of Plasmodium falciparum 3D7; format: toxicity; conditions: read-out: Ratio IC50
# [7] = Drug localization in Trypanosoma brucei kinetoplast at 5 uM after 30 mins by confocal microscopic analysis; format: ADME; conditions: 0.5 h; procedure, shortened: as §3
# [8] = Drug localization in Trypanosoma brucei nucleus at 5 uM after 30 mins by confocal microscopic analysis; format: ADME; conditions: 0.5 h; procedure, shortened: as §3
# Trypanosoma brucei [9] = test: Binding affinity to Trypanosoma brucei FT-labeled EBR1 G-quadruplex DNA at 3 uM by circular dichroism spectroscopic analysis
# Procedure, shortened: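 EBR1-FT quadruplex at 3 μM in 10 mM lithium cacodylate pH 7.2 with 100 mM KCl, titrated with ligand (ratio 1:0 to 1:10). Spectra recorded at 25 °C in a 1 cm cell, average of three scans at 100 nm/min, 2 nm bandwidth.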
# [10] = test system: human telomeric hTel G-quadruplex DNA (Homo sapiens); test: Binding affinity to FT-labeled human telomeric hTel G-quadruplex DNA assessed as change in melting temperature at 2 uM at pH 7.2 by FRET melting assay
# [11] = test system: Trypanosoma brucei brucei; test: Antitrypanosomal activity against bloodstream form of Trypanosoma brucei brucei after 72 hrs by alamar blue assay; format: functional
# Procedure, shortened: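 Bloodstream-form T. b. brucei single marker S427 (S16) in HMI-9 + 10% hiFBS, seeded at 1 × 10^4 per mL. Increasing compound concentrations for 72 h at 37 °C, 5% CO2. Proliferation by alamarBlue fluorescence (ex 550/em 590 nm).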
# [12] = Selectivity index, ratio of IC50 for human MRC5 cells to IC50 for Leishmania major MHOM/IL/80/Friedlin promastigotes; format: toxicity; conditions: read-out: Ratio IC50
# Procedure, shortened: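 SI is IC50(MRC-5)/IC50(parasite). L. major Friedlin promastigotes (1 × 10^6/mL) were exposed to increasing compound in modified RPMI-1640 + 10% hiFBS for 72 h at 28 °C, with MTT read at 540 nm. MRC5 cells (5000/well, low-glucose DMEM + 10% hiFBS) got increasing compound for 72 h at 37 °C, with MTT read-out. IC50 is versus untreated cells.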
# [13] = as §2; set-up: species or system Danio rerio; conditions: AB, in vivo; procedure, shortened: as §1
# [14] = Selectivity index, ratio of IC50 for human MRC5 cells to IC50 for bloodstream form of Trypanosoma brucei brucei; format: toxicity; conditions: read-out: Ratio IC50
# Procedure, shortened: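 Ratio of IC50 in MRC-5 to IC50 in parasite. Bloodstream-form T. b. brucei single-marker S427 (1 × 10^4/mL, HMI-9 + 10% hiFBS) was exposed to increasing compound for 72 h at 37 °C, 5% CO2, with alamarBlue fluorescence (ex 550/em 590).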
SMILES,MTC (Danio rerio [1]) [µM],LC50 (Danio rerio [2]) [µM],pIC50 (Plasmodium falciparum),pIC50 (Leishmania major),Drug uptake [3],NOAEL (Danio rerio [4]) [µM],pIC50 (MRC5),Drug uptake (Trypanosoma brucei [5]),selectivity ratio [6],Drug uptake [7],Drug uptake [8],Activity (Trypanosoma brucei [9]),ΔTm [10] [°C],pIC50 [11],selectivity ratio [12],LC50 at 96 h [13] [µM],selectivity ratio [14]
CCCNc1cc2c3c(ccc4c3c1C(=O)N(CCCN(C)C)C4=O)C(=O)N(CCCN(C)C)C2=O,1000,410,7.04,7.47,Active,100,6.44,Active,4,Active,Active,Active,19,,,,
C[n+]1ccc(-c2c3nc(c(-c4cc[n+](C)cc4)c4ccc([nH]4)c(-c4cc[n+](C)cc4)c4nc(c(-c5cc[n+](C)cc5)c5ccc2[nH]5)C=C4)C=C3)cc1,,,< 4.60,4.68,,,< 4.60,,,,,,,< 5.00,> 1.7,,
CN(C)CCCN1C(=O)c2ccc3c4c(c(NCc5cn([C@@H]6O[C@H](CO)[C@@H](O)[C@H](O)[C@H]6O)nn5)cc(c24)C1=O)C(=O)N(CCCN(C)C)C3=O,,,5.87,6.61,,100,5.94,,0.9,,,,,7.62,,> 1000,
CN(C)CCCN1C(=O)c2ccc3c4c(c(NCc5cn(CCO[C@H]6O[C@H](CO)[C@@H](O)[C@H](O)[C@@H]6O)nn5)cc(c24)C1=O)C(=O)N(CCCN(C)C)C3=O,,,6.74,6.51,,100,6.09,,4.5,,,,,7.68,2.6,> 1000,38.6
CN(C)CCCN1C(=O)c2ccc3c4c(c(NCc5cn(CCO[C@@H]6O[C@H](CO)[C@@H](O)[C@H](O)[C@H]6O)nn5)cc(c24)C1=O)C(=O)N(CCCN(C)C)C3=O,,,6.56,6.27,Active,100,6.15,Active,2.6,Active,Active,Active,10,,,> 1000,
C[C@H]1O[C@@H](n2cc(CNc3cc4c5c(ccc6c5c3C(=O)N(CCCN(C)C)C6=O)C(=O)N(CCCN(C)C)C4=O)nn2)[C@H](O)[C@@H](O)[C@@H]1O,,170,6.65,6.74,,100,6.04,,4,,,,,7.77,4.9,,53.5
NCCOc1cc(C(=O)Nc2cc(OCCN)c3ccccc3n2)nc(C(=O)Nc2cc(OCCN)c3ccccc3n2)c1 [PYRIDOSTATIN],,,5.58,5.30,,,5.27,,2,,,,,5.11,1.1,,0.7
CC(=O)N[C@@H]1[C@@H](O)[C@H](O)[C@@H](CO)O[C@H]1n1cc(CNc2cc3c4c(ccc5c4c2C(=O)N(CCCN(C)C)C5=O)C(=O)N(CCCN(C)C)C3=O)nn1,,,6.44,5.98,,100,6.29,,1.4,,,,,7.05,0.5,> 1000,5.7
CN(C)c1ccc(Nc2c3ccc(NC(=O)CCN4CCCC4)cc3nc3cc(NC(=O)CCN4CCCC4)ccc23)cc1,,,5.01,4.90,,,5.08,,0.9,,,,,5.26,0.7,,1.5
CCCCCCCCCCCCCCCCOP(=O)([O-])OCC[N+](C)(C)C [MILTEFOSINE],,,,5.22,,,,,,,,,,,,,
